The list is not random: actives were taken first. Their share in the collection is about 5.7%.
CSC inhib = cancer stem cell viability inhibitors, primary screen, luminescence | cancer stem cell-like cells viability | AID 2717, 2010 | inhibition, % at 7.5 µM | 1.1% of 300,000 active; in the data active = inhibition above about 75%; inconclusive = no clear call, values can overlap the other calls; tested in HMLE shEcad cells
Beta apoptosis = inhibitors of cytokine-induced beta cell apoptosis, primary screen, luminescence | INS-1E cytokine-induced death, ATP luminescence, 48 h; percent of positive-control rescue, neutral wells zero | protection from apoptosis, % (concentration not given with the values) | 0.8% of 300,000 active | AID 435005, 2010;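 active = Every replicate reaches about 75%, or at least half do and their mean reaches it too, limit read from the data; inconclusive = At least half of replicates reach the limit but their mean does not; inactive = Under half of replicates reach the limit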;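 note: 0% = cytokine-treated negative control wells and 100% = positive control rescue; higher means more ATP so stronger rescue from cytokine killing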
SKKanGAS inh = S. pyogenes SKKanGAS growth inhibitors in kanamycin, primary screen, streptokinase expression inhibitor project, SKKanGAS strain, BacTiter-Glo luminescence; 6 h; inhibition, % at 7.5 µM; 1.3% of 300,000 active;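 active = mean replicate score, as percent of positive control median, at least 50; inconclusive = mean below 50 but one replicate at or above 50; inactive = mean and every replicate below 50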;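 note: strain carries kanamycin resistance gene driven by streptokinase promoter and grows in 40 µg/ml kanamycin; loss of luminescence reflects streptokinase promoter inhibition or plain growth inhibition; 0% = median of DMSO wells and 100% = positive control at its reference dose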
Mdm2-MdmX inh = inhibitors of human Mdm2-MdmX association, primary screen, cell-based, luminescence, split luciferase, SaOS-2, uHTS. inhibition, % at 8 µM. Protein Mdm4 (Homo sapiens) + E3 ubiquitin-protein ligase Mdm2 (Homo sapiens), …. SaOS-2 split-luciferase Mdm2/MdmX complementation. AID 485346, 2010. 3% of 330,000 active;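 active = inhibition of at least 50% at 8 µM in the primary screen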
Target sequence (O15151 whole entry, looked up): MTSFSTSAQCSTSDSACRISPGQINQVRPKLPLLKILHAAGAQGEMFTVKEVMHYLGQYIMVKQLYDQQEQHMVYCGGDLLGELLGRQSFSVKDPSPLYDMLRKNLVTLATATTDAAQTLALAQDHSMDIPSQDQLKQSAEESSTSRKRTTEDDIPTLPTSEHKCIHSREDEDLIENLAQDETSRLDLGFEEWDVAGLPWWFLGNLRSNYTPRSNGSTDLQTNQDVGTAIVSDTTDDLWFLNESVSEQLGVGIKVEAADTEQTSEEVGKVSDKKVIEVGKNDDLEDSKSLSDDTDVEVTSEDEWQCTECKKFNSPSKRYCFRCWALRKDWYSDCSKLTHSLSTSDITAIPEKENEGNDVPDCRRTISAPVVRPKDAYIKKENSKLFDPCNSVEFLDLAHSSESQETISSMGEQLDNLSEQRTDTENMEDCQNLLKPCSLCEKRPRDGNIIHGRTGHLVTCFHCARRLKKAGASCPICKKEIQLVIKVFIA
Target sequence (Q00987 whole entry, looked up): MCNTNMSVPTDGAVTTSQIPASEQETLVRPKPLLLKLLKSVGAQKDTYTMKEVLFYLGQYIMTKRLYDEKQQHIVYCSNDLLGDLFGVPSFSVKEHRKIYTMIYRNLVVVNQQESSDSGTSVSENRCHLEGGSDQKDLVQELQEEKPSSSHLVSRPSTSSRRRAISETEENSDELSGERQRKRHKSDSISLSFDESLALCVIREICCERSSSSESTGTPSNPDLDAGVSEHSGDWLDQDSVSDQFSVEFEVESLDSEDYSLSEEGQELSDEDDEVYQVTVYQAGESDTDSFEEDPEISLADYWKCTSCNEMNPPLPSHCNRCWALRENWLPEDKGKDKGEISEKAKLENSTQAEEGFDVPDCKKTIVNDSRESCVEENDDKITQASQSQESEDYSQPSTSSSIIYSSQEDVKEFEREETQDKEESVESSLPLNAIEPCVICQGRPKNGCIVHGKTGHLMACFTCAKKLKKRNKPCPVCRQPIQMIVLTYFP
Calb FLC = C. albicans growth inhibition with fluconazole, primary screen, CaCi-2 strain, Alamar Blue fluorescence; growth inhibition, % (concentration not given with the values); AID 1979, 2009; C. albicans CaCi-2 (fluconazole-resistant clinical isolate) + fluconazole, 48 h; 0.57% of 300,000 active;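 active = growth inhibition above about 58% in most replicates, limit read from the data, passing the limit was not always enough; inconclusive = exactly half the replicates above a set limit; inactive = most replicates below a set limit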;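 note: all wells also contain fluconazole at 8 µg/ml as a sub-toxic cotreatment; 0% = median of DMSO wells and 100% = median of geldanamycin control wells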
T cruzi inh = inhibitors of intracellular T. cruzi growth, primary screen, luminescence, NIH3T3 host cells | T. cruzi beta-gal in NIH3T3, 90 h | inhibition, % (no concentration beside the values) | 1.4% of 300,000 active;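 active = mean inhibition across valid replicates above about 55%, limit read from the data; inconclusive = mean below that limit but half or more replicates reach it; inactive = mean below it, under half of replicates reach it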;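 note: signal also drops with host cell toxicity which is not excluded here; 0% = plate median of DMSO wells and 100% = zero luminescence signal; higher percent means less beta-gal luminescence so fewer parasites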
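System: NIH/3T3 fibroblasts plus reporter T. cruzi. Medium: DMEM plus 2% FBS. Probe or stimulus: 5000 reporter trypomastigotes per well. Compound: single 50 nL compound addition per well in DMSO. Incubation: co-culture of at least 90 h after 3 h attachment. Detection: GalScreen β-gal luminescence, detergent lysis, 60 min. Evaluation: parasite load inhibition, %.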
* = called active by the depositor; ? = inconclusive; . = no result shown.

SMILES	CSC inhib	Beta apoptosis	SKKanGAS inh	Mdm2-MdmX inh	Calb FLC	T cruzi inh
O=c1c2ccccc2nc(-c2ccccc2)n1Cc1ccco1	-12.5	2.2	8.5	2.4	-21.6	18.9
COc1ccc(OC)c(CNc2ccc3c(c2)CCC3)c1	-10.0	-9.5	1.1	-2.4	-2.8	70.3*
COc1cccc(C(=O)Nc2nc(-c3ccccc3)c(-c3ccccc3)o2)c1	20.0	1.4	91.7*	23.4	-13.0	11.7
CCOC(=O)/C(C)=C1\NC(C)(C)Cc2ccccc21	.	.	-6.0	.	-25.7	62.5*
CCOC(=O)c1c(NC(=O)Cc2ccccc2)sc2c1CCN(CC)C2	.	-14.8	0.4	-22.6	6.9	28.8
COc1ccccc1Nc1ncnc2c1c(C)c(C)n2CCO	-2.7	-3.8	-3.4	23.5	2.3	6.8
COc1ccc(-c2cc(C(=O)N3CCN(c4ccccc4O)CC3)c3ccccc3n2)cc1	17.6	9.5	.	19.0	.	.
O=C(COc1ccc(Br)cc1)N1CCOCC1	-12.6	-8.7	1.6	13.3	1.8	6.3
Cc1ccccc1CCNC(=O)C1CCC(=O)N(CCc2cccc(F)c2)C1 (stereo unspecified)	.	.	4.9	-9.5	-11.3	0.9
CN1/C(=C\C(=O)c2cccs2)Sc2ccccc21	-7.2	-21.1	2.5	-50.8	3.6	14.1
O=C(CCC(=O)Nc1cccc(Cl)c1)N/N=C/c1cc([N+](=O)[O-])ccc1O	13.6	28.9	99.7*	41.6	?	-5.2
C=C1N(C)c2cc([N+](=O)[O-])c(N)cc2C1(C)C	2.1	9.1	2.1	-1.2	2.6	67.8*
COc1cccc(-c2cc(C(F)(F)F)nc(N3CCC(C)CC3)n2)c1	45.5	1.9	67.5*	-6.7	2.1	17.0
Cc1cccc2sc(NC(=O)C3CCN(S(=O)(=O)c4cc([N+](=O)[O-])ccc4Cl)CC3)nc12	7.2	8.9	27.6	31.8	18.3	67.6*
CCn1c(=NC(=O)CCS(=O)(=O)c2ccccc2)sc2cccc(OC)c21	-5.9	87.3*	34.2	42.5	13.6	?
CCN(CC)CCC(=O)Nc1cccc2c1C(=O)c1ccccc1C2=O	24.7	98.0*	5.4	46.1	-16.1	55.8*
CC1CCCN(S(=O)(=O)c2ccc(NC(=O)C3CCN(C(=O)C(C)(C)C)CC3)cc2)C1 (stereo unspecified)	-7.4	-6.0	.	15.3	.	.
Cc1ccccc1CN(C)CC(=O)Nc1ccccc1-c1ccccc1	59.9	-1.9	53.4*	-13.9	7.3	19.0
Cc1ccc(C2C(N)C(=O)N2c2ccc(C)cc2)cc1 (stereo unspecified)	3.0	-1.2	2.6	-5.9	-6.0	-4.5
C(=N\Nc1nc2ccccc2[nH]1)/c1ccc2ncccc2c1	79.2*	.	-6.8	-77.9	-0.6	35.0
O=C1C=C(c2cccc(Cl)c2O)C[C@@H](c2ccc(Cl)cc2)C1	32.7	-1.4	.	0.7	.	.
CC(C)Cn1c(N)c(C(=O)COC(=O)c2cc(-c3ccccc3)nc3ccccc23)c(=O)n(C)c1=O	-9.4	11.9	27.5	28.1	-1.8	43.4
COc1ccc(OCc2cc(C(=O)NC(C)Cc3cnccn3)no2)c(Cl)c1 (stereo unspecified)	-5.8	0.4	-1.5	-87.8	14.1	0.9
CN(C)CCCN1C(=O)c2cccc3cccc(c23)C1=O	-1.1	16.5	-0.1	-9.9	8.3	21.7
COc1ccc2[nH]c(=O)c(CN(CC3CCCO3)C(=S)Nc3ccccc3)cc2c1 (stereo unspecified)	6.0	-2.0	27.7	12.5	-6.7	16.5
SMILES	CSC inhib	Beta apoptosis	SKKanGAS inh	Mdm2-MdmX inh	Calb FLC	T cruzi inh
OC[C@@H]1CC[C@@H](Cc2ccc(-c3ccccc3)cc2)O1	.	.	.	-43.4	.	.
COCC(=O)N1CCC(Oc2ccc(C(=O)NC3Cc4ccccc4C3)cc2)CC1	2.4	4.2	4.6	12.7	-3.2	-15.4
COC(=O)c1cc(S(=O)(=O)NCCCN2CCCC2=O)cn1C	-6.2	-9.2	1.7	9.0	11.6	-14.8
CC(C)N(C(C)C)S(=O)(=O)c1ccc(NC(=O)c2cnccn2)cc1	6.4	-3.7	3.0	-29.8	-1.6	-6.1
COc1ccc(-c2csc3ncnc(N4CCN(S(=O)(=O)c5ccc(C)c(C)c5)CC4)c23)cc1	-3.9	12.2	38.8	44.2	2.7	55.2*
CCN1CCN(c2ccc(S(=O)(=O)N3CCCCC3)cc2NC(=O)Cc2ccccc2F)CC1	-13.2	2.7	-7.2	19.6	-4.6	54.8*
Cc1ccc(-c2nc(C#N)c(N3CCC(C(N)=O)CC3)o2)cc1	5.6	.	-1.1	-12.7	4.1	-0.6
COc1ccccc1NC(=S)NCc1ccc2c(c1)cc(C)n2C	-12.4	-11.4	6.9	30.7	-28.0	6.1
c1ccc(-c2cc(-c3ccncc3)nc3ccc4ccccc4c23)cc1	102.4*	0.1	100.1*	25.5	3.3	36.3
COc1ccc(OCC(=O)NNC(=S)NC(=O)C2CCCCC2)cc1	2.4	.	63.5*	-8.0	34.9	-6.2
COc1ccc(OC)c(C2C(C(=O)c3ccco3)=C(O)C(=O)N2CC2CCCO2)c1 (stereo unspecified)	0.1	-6.6	1.5	16.1	1.5	-0.2
CCOC(=O)c1cc(CC)sc1NC(=O)COC(=O)C1CCC1	-0.6	-2.0	-12.2	3.8	-8.2	-11.5
CCC(=O)N(Cc1cc(=O)[nH]c2ccccc12)c1ccccc1	0.5	-3.1	-9.2	4.8	2.4	-1.1
COc1ccccc1/C=C1\SC(=S)N(CCC(=O)NCCCn2ccnc2)C1=O	99.6*	.	-3.8	6.6	-1.2	-0.5
C#CCn1cc(/C=N/Nc2nc3ccccc3[nH]2)c2ccccc21	91.8*	54.9	-11.6	14.6	-14.5	36.9
Nc1ccc(N(c2ccccc2)c2ccc(N)cc2)cc1	90.0*	.	9.7	7.6	-14.2	58.4*
O=C(CC(C(=O)N1CCc2ccccc21)n1ccnc1)N1CCc2ccccc2C1 (stereo unspecified)	5.6	-1.2	6.0	25.5	-8.3	72.2*
Cc1ccc(NC(=O)N2CCCC2C(=O)NCc2ccc(Cl)cc2)cc1 (stereo unspecified)	-23.0	-2.2	7.9	13.3	-1.5	0.7
COC(=O)c1ccc(-n2ccnc2)cc1	-8.8	-5.0	-3.1	1.5	7.5	-7.9
CCOC(=O)C1CCCN(Cc2ccc(OCc3ccccc3)c(OC)c2)C1 (stereo unspecified)	11.3	.	-0.8	15.8	-3.6	62.6*
NS(=O)(=O)c1ccc(N2N=C(c3ccccc3)CC2c2cccc(F)c2)cc1 (stereo unspecified)	22.9	7.1	17.7	.	9.2	19.6
Cc1nn(-c2ccccc2)c(N2CCCC2)c1C=O	-12.5	-8.7	-3.1	24.8	-11.1	11.8
